The record followed here is PubChem BioAssay.

Calls of active or inactive are those of the source.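 Rule for the calls, unless noted: active = viability at or under a set limit in both replicates, limit being median viability minus 3 SD (cut at about 48% in these data, passing the limit was not always enough); inconclusive = at or under the limit in just one replicate; inactive = at or above the limit in both replicates.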

Assay [1] concerns the target Pantothenate synthetase (Mycobacterium tuberculosis (strain ATCC 25618 / H37Rv)) (UniProt P9WIL5). Nature of the assay: Recombinant Mtb pantothenate synthetase (PanC) inhibitors, coupled enzyme, confirmatory (AID 375; call rule not given here;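 note: 0% = full reaction with vehicle and 100% = no enzyme background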). As to conditions: coupled enzyme assay; at 10 µM, stronger effect = higher value.
Assay [2] can be described thus: reducers of endogenous Her2 protein level, primary screen, SKBR3 breast tumor cells, AlphaScreen, ATP viability (AID 461;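 active = Her2 level under about 52% in both replicate screens, with viability over 70% of control, limit read from the data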;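 for Her2 level: lower value means less Her2 protein in the cells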;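 for viability: percent of carrier control wells set as 100% viability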). The following applies: 18-24 h, measured here: SKBR3 viability, ATP luminescence, at 10 µM.
Assay [3] deals with Receptor tyrosine-protein kinase erbB-2 (Homo sapiens) (UniProt P04626). The assay is described as above. As to conditions: 18-24 h, at 10 µM, stronger effect = lower value.
Receptor tyrosine-protein kinase erbB-2 (Homo sapiens), sequence (P04626 whole entry, looked up): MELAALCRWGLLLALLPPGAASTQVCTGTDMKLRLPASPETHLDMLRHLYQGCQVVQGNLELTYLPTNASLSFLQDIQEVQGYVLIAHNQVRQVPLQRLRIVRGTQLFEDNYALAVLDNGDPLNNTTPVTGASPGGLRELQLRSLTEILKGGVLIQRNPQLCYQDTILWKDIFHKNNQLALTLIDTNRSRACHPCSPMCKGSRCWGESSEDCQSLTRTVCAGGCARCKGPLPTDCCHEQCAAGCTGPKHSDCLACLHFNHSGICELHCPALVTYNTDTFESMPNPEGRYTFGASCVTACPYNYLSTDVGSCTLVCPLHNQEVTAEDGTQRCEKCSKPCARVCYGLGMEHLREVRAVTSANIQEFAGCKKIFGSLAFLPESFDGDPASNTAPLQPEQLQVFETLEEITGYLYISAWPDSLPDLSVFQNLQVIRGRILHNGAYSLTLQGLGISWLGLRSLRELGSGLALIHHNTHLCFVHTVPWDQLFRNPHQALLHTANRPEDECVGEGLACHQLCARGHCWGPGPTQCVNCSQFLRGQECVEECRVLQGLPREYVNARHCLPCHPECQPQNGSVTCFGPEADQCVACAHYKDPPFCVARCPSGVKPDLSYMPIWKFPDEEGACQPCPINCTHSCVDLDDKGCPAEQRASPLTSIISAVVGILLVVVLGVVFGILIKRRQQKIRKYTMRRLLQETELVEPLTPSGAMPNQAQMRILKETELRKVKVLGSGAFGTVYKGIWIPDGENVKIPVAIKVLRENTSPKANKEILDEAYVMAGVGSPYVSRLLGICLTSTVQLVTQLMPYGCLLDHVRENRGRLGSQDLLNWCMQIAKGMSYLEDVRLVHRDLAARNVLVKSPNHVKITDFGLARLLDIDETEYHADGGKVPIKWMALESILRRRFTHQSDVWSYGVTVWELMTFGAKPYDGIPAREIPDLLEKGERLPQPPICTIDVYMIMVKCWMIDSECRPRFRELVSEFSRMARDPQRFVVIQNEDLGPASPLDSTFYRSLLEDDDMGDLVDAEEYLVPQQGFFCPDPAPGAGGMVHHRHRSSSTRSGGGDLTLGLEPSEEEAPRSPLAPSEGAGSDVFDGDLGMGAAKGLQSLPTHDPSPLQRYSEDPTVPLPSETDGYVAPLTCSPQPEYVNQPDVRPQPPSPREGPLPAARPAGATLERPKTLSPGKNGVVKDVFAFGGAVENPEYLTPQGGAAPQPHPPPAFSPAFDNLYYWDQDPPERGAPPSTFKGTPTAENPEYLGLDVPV
The nature of assay [4]: SK-BR-3 cell growth inhibitors, pilot screen, 24 h, human (AID 572;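 active = viability at or below 10% of carrier control in both of two separate runs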;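 note: compound exposure lasted between 18 and 24 h rather than exactly 24 h; 100% = carrier-treated control wells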). The following applies: SK-BR-3 viability, CellTiter-Glo luminescence, at 10 µM, stronger effect = lower value.
Assay [5] can be described thus: HUVEC growth inhibition – cell-based, human, primary screen (AID 575;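 active = viability at or below 30% in both replicate assays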;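 note: 100% = median of untreated cell wells with 0.1% DMSO on each plate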). The following applies: HUVEC proliferation, CellTiter-Glo luminescence, 72 h; at 10 µM; stronger effect = lower value. The essentials:
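System: primary human umbilical vein endothelial cells; Quantity: 1250 endothelial cells in each well; Buffer or medium: supplemented EBM, 2% fetal bovine serum; Doses: one dose, 10 µM final, 0.1% DMSO; Incubation: 72 h compound incubation; Technique: ATP-based CellTiter-Glo luminescent read; Evaluation: percent of median DMSO-control luminescence; Controls: vehicle and MePR control wells.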
Background: Cellular ATP, detected with luciferase, serves as a proxy for viable cell number.

Assay [6] in a line: growth inhibitors of H69AR lung tumor, primary screen, human, duplicate replicates (AID 580).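 Note: 100% = mean luminescence of untreated wells and 0% = no signal.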 As to conditions: H69AR lung tumor cells viability, ATP luminescence, 72 h; at 10 µM; stronger effect = lower value.
Assay [7] can be described thus: reversal of MRP1-mediated doxorubicin resistance, pilot screen, H69AR cells, doxorubicin co-treatment (AID 601;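 active = viability loss from added drug above about 55%, and viability with drug at most 40%, in both replicates, limit read from the data, passing the limit was not always enough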). The following applies: CellTiter-Glo, 72 h, at 10 µM; for differential viability (reversal): stronger effect = higher value.
A short description of assay [8]: 384-well plate pilot, post-Golgi transport modulator project, inhibition of yeast transport mutant growth (AID 636; in the data active = inhibition above about 31%). As to conditions: absorbance 615 nm, about 18 h, stronger effect = higher value.
The nature of assay [9]: growth suppression of yeast trafficking mutant, preliminary HTS, modulators of trafficking downstream of Golgi apparatus project, 1536-format plate, OD 615 nm (AID 637; in the data active = inhibition above about 30%). As to conditions: yeast transport mutant growth, absorbance 615 nm, 18 h; stronger effect = higher value.
[10] abbreviates: H69AR cells + 2 uM doxorubicin, measured here: viability with 2 uM doxorubicin, stronger effect = lower value.
The mark [11] stands for this setting: H69AR cells, compound alone cytotoxicity.

For orientation: inhibition means the change of the read-out against control, counted positive when it falls. One may read the viability as a read-out of living cells in per cent, often relative to untreated cells.

Pantothenate synthetase (Mycobacterium tuberculosis (strain ATCC 25618 / H37Rv)), sequence (P9WIL5 whole entry, looked up): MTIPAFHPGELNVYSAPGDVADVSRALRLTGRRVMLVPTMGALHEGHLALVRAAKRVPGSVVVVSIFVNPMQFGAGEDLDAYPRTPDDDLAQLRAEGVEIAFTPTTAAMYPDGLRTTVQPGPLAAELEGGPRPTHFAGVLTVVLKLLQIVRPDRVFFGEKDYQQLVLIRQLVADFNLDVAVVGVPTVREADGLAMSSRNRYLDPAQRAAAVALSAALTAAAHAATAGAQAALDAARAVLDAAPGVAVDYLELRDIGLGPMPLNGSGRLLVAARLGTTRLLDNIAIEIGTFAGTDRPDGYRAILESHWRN

Regarding `CCOP(=S)(OCC)c1ccc(N(C)C)cc1`, the inhibition was 0% (inactive) in assay [1], 4.29% (inactive) in [8] and -12.1% (inactive) in assay [9]. The viability was 92.5% in assay [2]; 92.5% (inactive) in [4]; 93.6% (inactive) in assay [5]; 78.3% (inactive) in [6]; 87.5% in assay [7] (setting [10]); 78.3% in assay [7] (setting [11]). Further, in assay [3], the Her2 level is 104% (inactive). The differential viability (reversal) in [7] (H69AR cells + 2 uM doxorubicin) is -9.22% (inactive).

With `Cn1c(O)c(C=NCc2ccco2)c(=O)n(C)c1=O`, the inhibition in assay [1] was 0% (inactive); in [8], -4.53% (inactive); in assay [9], 14.7% (inactive). Moreover, the viability in assay [2] was 106%; in assay [4], 106% (inactive); in assay [5] it was 96.8% (inactive); in [6] it was 95.1% (inactive); in assay [7] (setting [10]), 90.1%; in assay [7] (setting [11]), 95.1%. Further, the Her2 level in assay [3] is 96% (inactive). For the same molecule, the differential viability (reversal) in assay [7] (H69AR cells + 2 uM doxorubicin) is 5% (inactive).

On to `CC(C)OC(=O)c1c(N)n(CC2CCCO2)c2nc3ccccc3nc12` (stereo not given), for which the results for the inhibition in assay [1], in [8] and in assay [9] were 5% (inactive), -1.58% (inactive) and -3.17% (inactive), respectively. In addition, the viability is 86.5% in [2]; 86.5% (inactive) in [4]; 102% (inactive) in assay [5]; 94.7% (inactive) in assay [6]; 89.7% in [7] (setting [10]); 94.7% in [7] (setting [11]). In addition, the Her2 level in assay [3] is 92.5% (inactive). In addition, in assay [7] (H69AR cells + 2 uM doxorubicin), the differential viability (reversal) is 4.96% (inactive).

In the case of `CC(C)(C)OC(=O)c1c(N)n(Cc2ccco2)c2nc3ccccc3nc12`, the inhibition in [1] is 3% (inactive); in assay [8], 0.79% (inactive); in assay [9], -6.13% (inactive). Further, the viability was 98.5% in assay [2]; 98.5% (inactive) in assay [4]; 62.5% (inactive) in assay [5]; 65.4% (inactive) in assay [6]; 74.8% in assay [7] (setting [10]); 65.4% in assay [7] (setting [11]). For the same molecule, in assay [3], the Her2 level was 76% (inactive). Moreover, the differential viability (reversal) in assay [7] (H69AR cells + 2 uM doxorubicin) was -9.48% (inactive).

Regarding `CC(=O)N1CC(=O)Nc2ccc(Cl)cc2C1c1ccc(F)cc1` (stereo not given), the inhibition is 0% (inactive) in assay [1], -3.29% (inactive) in assay [8] and -3.45% (inactive) in assay [9]. Further, the viability in assay [2] was 92.5%; in [4], 92.5% (inactive); in [5], 88.5% (inactive); in assay [6] it was 97.5% (inactive); in [7] (setting [10]), 72%; in [7] (setting [11]), 97.5%. In addition, the Her2 level in [3] is 102% (inactive). Also, in assay [7] (H69AR cells + 2 uM doxorubicin), the differential viability (reversal) was 25.5% (inactive).

As to `O=C1C2CCCN2C(c2ccc(Cl)c(Cl)c2)N1c1ccccn1` (stereo not given), the inhibition in [1] was 0% (inactive); in assay [8] it was -4.08% (inactive); in assay [9], 1.77% (inactive). Also, the viability in assay [2] is 128%; in assay [4], 128% (inactive); in assay [5], 107% (inactive); in assay [6], 97.4% (inactive); in assay [7] (setting [10]), 86%; in assay [7] (setting [11]) it was 97.4%. For the same molecule, the Her2 level in assay [3] is 102% (inactive). In addition, in assay [7] (H69AR cells + 2 uM doxorubicin), the differential viability (reversal) is 11.4% (inactive).

For the molecule `Cc1cnn(C2CCN(C)CC2)c1N`, the inhibition was 0% (inactive) in assay [1], 0.14% (inactive) in assay [8] and -5.41% (inactive) in assay [9]. Further, the viability in assay [2] is 97%; in assay [4], 97% (inactive); in assay [5], 102% (inactive); in [6], 104% (inactive); in assay [7] (setting [10]) it was 98.4%; in [7] (setting [11]), 104%. Further, the Her2 level in [3] is 96.5% (inactive). Also, the differential viability (reversal) in [7] (H69AR cells + 2 uM doxorubicin) was 5.52% (inactive).

With `COc1ccccc1OCCCn1cc(C(=O)c2ccco2)c2ccccc21`, the inhibition is 0% (inactive) in [1], -4.73% (inactive) in [8] and -5.33% (inactive) in assay [9]. In addition, the viability was 106% in [2]; 106% (inactive) in assay [4]; 74.9% (inactive) in [5]; 77.5% (inactive) in assay [6]; 82.7% in assay [7] (setting [10]); 77.5% in assay [7] (setting [11]). The Her2 level in [3] was 96% (inactive). In addition, the differential viability (reversal) in assay [7] (H69AR cells + 2 uM doxorubicin) was -5.27% (inactive).

With `Cc1[nH]c2c(Cl)cccc2c1CCN`, the results for the inhibition in [1], in assay [8] and in assay [9] were 0% (inactive), -4.67% (inactive) and 5.9% (inactive), respectively. For the same molecule, the viability in assay [2] was 97.5%; in assay [4], 97.5% (inactive); in [5], 84.4% (inactive); in assay [6], 13.2% (active); in assay [7] (setting [10]) it was 83.1%; in assay [7] (setting [11]), 13.2%. The Her2 level in assay [3] is 85.5% (inactive). In [7] (H69AR cells + 2 uM doxorubicin), the differential viability (reversal) was -69.9% (inactive).

In the case of `C(#CCN1CCOCC1)COCC#Cc1ccccc1`, the results for the inhibition in assay [1], in assay [8] and in assay [9] were 0% (inactive), -5.41% (inactive) and 1.11% (inactive), respectively. Besides, the viability is 92.5% in [2]; 92.5% (inactive) in assay [4]; 91.4% (inactive) in assay [5]; 101% (inactive) in assay [6]; 85.3% in assay [7] (setting [10]); 101% in assay [7] (setting [11]). In addition, in assay [3], the Her2 level was 85.5% (inactive). Besides, in assay [7] (H69AR cells + 2 uM doxorubicin), the differential viability (reversal) is 15.2% (inactive).

`COc1ccc(N2CCN(CCCN)CC2)cc1`: the inhibition is 0% (inactive) in assay [1], -0.91% (inactive) in assay [8] and -1.27% (inactive) in [9]. Moreover, the viability in assay [2] was 94.5%; in assay [4], 94.5% (inactive); in assay [5], 72.6% (inactive); in assay [6] it was 81.5% (inactive); in assay [7] (setting [10]) it was 77.7%; in [7] (setting [11]), 81.5%. Moreover, the Her2 level in assay [3] was 88% (inactive). Besides, the differential viability (reversal) in [7] (H69AR cells + 2 uM doxorubicin) was 3.81% (inactive).

For `C=CCn1c(O)c(C(C)=Nc2ccc(N(CC)CC)cc2)c(=O)[nH]c1=O`, the inhibition in assay [1] was 1% (inactive); in [8] it was -2.08% (inactive); in assay [9] it was -8% (inactive). Moreover, the viability in assay [2] was 102%; in assay [4], 102% (inactive); in assay [5] it was 62.6% (inactive); in assay [6], 16.3% (active); in assay [7] (setting [10]), 79.7%; in assay [7] (setting [11]), 16.3%. In assay [3], the Her2 level is 105% (inactive). For the same molecule, the differential viability (reversal) in assay [7] (H69AR cells + 2 uM doxorubicin) was -63.3% (inactive).

Consider `COC(=O)c1cncn1C(C)c1ccccc1` (stereo not given), for which the inhibition in assay [1] is 0% (inactive); in assay [8], -4.46% (inactive); in assay [9] it was -5.25% (inactive). For the same molecule, the viability in [2] was 88.5%; in [4], 88.5% (inactive); in assay [5] it was 108% (inactive); in assay [6] it was 95% (inactive); in assay [7] (setting [10]), 88.9%; in assay [7] (setting [11]), 95%. Moreover, the Her2 level in [3] is 80.5% (inactive). Moreover, the differential viability (reversal) in assay [7] (H69AR cells + 2 uM doxorubicin) was 6.07% (inactive).

Turning to `CC(=NCc1cccnc1)c1c(O)n(Cc2ccccc2)c(=O)[nH]c1=O`, the inhibition was 1% (inactive) in [1], -0.27% (inactive) in assay [8] and 2.95% (inactive) in assay [9]. Also, the viability was 91.5% in [2]; 91.5% (inactive) in [4]; 92.6% (inactive) in assay [5]; 93.5% (inactive) in assay [6]; 98.3% in assay [7] (setting [10]); 93.5% in assay [7] (setting [11]). For the same molecule, in assay [3], the Her2 level was 90.5% (inactive). Moreover, the differential viability (reversal) in assay [7] (H69AR cells + 2 uM doxorubicin) was -4.79% (inactive).

As for `Cc1ccc(S(=O)(=O)Cc2ccc(C(=O)N3CCC4(CC3)OCCO4)o2)cc1`, the inhibition in [1] was 0% (inactive); in assay [8] it was 7.37% (inactive); in assay [9], -5.64% (inactive). Further, the viability in [2] was 75%; in assay [4], 75% (inactive); in assay [5], 103% (inactive); in [6] it was 90.6% (inactive); in [7] (setting [10]) it was 93.7%; in assay [7] (setting [11]), 90.6%. Besides, the Her2 level in [3] is 104% (inactive). In addition, the differential viability (reversal) in assay [7] (H69AR cells + 2 uM doxorubicin) is -3.13% (inactive).
